From PubChem BioAssay
The list is not random: actives were taken first. Their share in the collection is about 1.7%.
CSN deneddyl inh = inhibitors of human CSN-mediated cullin deneddylation; AID 651999; 360,000 tested, 0.38% active; Purified CSN, SCF-Nedd8-OG deneddylation, fluorescence polarization; inhibition, % at 12.5 µM; Q92905;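 active means pattern-corrected inhibition above about 35%, with an unprinted fluorescence ratio check between 0.5 and 1.5, limit read from the data, passing the limit was not always enough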;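 further: 0% = enzyme with substrate and 100% = substrate without enzyme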
Target sequence (Q92905 whole entry, looked up, one chain of several): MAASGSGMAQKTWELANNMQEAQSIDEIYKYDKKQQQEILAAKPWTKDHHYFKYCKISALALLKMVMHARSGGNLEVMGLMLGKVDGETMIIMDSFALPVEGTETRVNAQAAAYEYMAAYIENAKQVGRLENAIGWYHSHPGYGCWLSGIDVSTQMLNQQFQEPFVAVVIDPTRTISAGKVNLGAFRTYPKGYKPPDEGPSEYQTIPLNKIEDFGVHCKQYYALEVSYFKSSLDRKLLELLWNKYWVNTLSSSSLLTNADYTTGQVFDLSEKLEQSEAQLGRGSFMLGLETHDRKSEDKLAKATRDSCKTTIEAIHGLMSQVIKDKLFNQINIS
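Assay system: HEK293T-derived human Csn5 enzyme; quantity: 0.24 nM enzyme; medium: Tris/NaCl/DTT buffer, pH 7.5; also added: substrate SCFSkp2-Nedd8OG, 10 nM; doses: 12.5 µM compound; schedule: 90 min reaction at room temperature; signal: FP; read-out: % inhibition of substrate cleavage by Csn5; benchmarks: substrate-only high control, full reaction low control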
HNF4A DNA FP = change in binding of human HNF4 alpha to DNA. P41235. HNF4a-FITC DNA binding, fluorescence polarization, 1 h. activity change, % at 10 µM. 360,000 tested, 0.3% active; in the data active means activity change above about 30%, passing the limit was not always enough
TPT1 inhibitor = blocks Candida albicans tRNA 2'-phosphotransferase | recombinant caTPT1, FP RNA substrate dephosphorylation | inhibition, % at 5 µM | 300,000 tested, 0.81% active;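 active means inhibition above the mean of all tested compounds plus 3 SD, set per screening campaign, cut at about 24% in these data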;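 further: plate controls were DMSO alone for no effect and ferristatin control at 100 nM for full effect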
NR1D1 modulator = modulators of human Rev-erb alpha DNA binding; activity, % at 10 µM; AID 1259318; Rev-erbα–FITC-DNA binding, fluorescence polarization, 90 min; P20393; 370,000 tested, 0.79% active;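 active means activity above about 14%, limit read from the data; passing the limit was not always enough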;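 further: 0% = DMSO wells with 35 nM protein and 100% = DMSO wells with 750 nM protein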
TPT1 inh confirm = confirmation of Candida albicans TPT1 inhibitors. AID 2149. 2,400 tested, 74% active. inhibition, % at 5 µM. shares compounds with TPT1 inhibitor. recombinant caTPT1, fluorescence polarization, RNase T1 coupled;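 active means inhibition above the primary screen limit, the mean inhibition of all tested compounds plus 3 SD, cut at about 25% in these data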
RNase T1 counter = RNase T1 inhibition in TPT1 counter-screen; shares compounds with TPT1 inhibitor; RNase T1 cleavage, fluorescence polarization, 1536-well; inhibition, % at 5 µM; 2,400 tested, 83% active;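 active means inhibition above the solvent-only control well mean plus 3 SD, limit set per screening run, cut at about 23% in these data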;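 further: plate controls were DMSO wells with enzyme for no effect and wells without RNase T1 for full effect; inhibitors block cleavage so intact labeled substrate keeps polarization high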
Target sequence (P00651 whole entry, looked up): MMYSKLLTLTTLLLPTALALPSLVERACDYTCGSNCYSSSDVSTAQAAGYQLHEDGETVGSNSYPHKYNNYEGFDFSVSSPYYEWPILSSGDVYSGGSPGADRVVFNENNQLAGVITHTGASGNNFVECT
Numbers without * were called inactive; x = not tested or not shown.

SMILES	CSN deneddyl inh	HNF4A DNA FP	TPT1 inhibitor	NR1D1 modulator	TPT1 inh confirm	RNase T1 counter
Cc1cccc(-n2c(O)c(C=Nc3ccc(S(N)(=O)=O)cc3)c(=O)[nH]c2=O)c1	-6	-3	30*	-6	8	11
CN1C(=O)C(=Cc2ccc(Sc3ccccc3)o2)C(=O)N(C)C1=O	0	-5	6	-7	x	x
Cn1cc(C2=C(c3cn(C4CCN(Cc5ccccn5)CC4)c4ccccc34)C(=O)NC2=O)c2ccccc21	x	x	x	3	x	x
Cc1ccc(N2C(=O)NC(=O)/C(=C/c3ccc(OC(=O)c4cccs4)cc3)C2=O)cc1	1	3	5	-7	x	x
O=C1NC(=O)C(=Cc2ccc(-c3ccc(Cl)cc3)o2)C(=O)N1	1	5	1	x	x	x
CCN(CC)c1ccc(N=Cc2c(O)n(CCc3ccc(OC)c(OC)c3)c(=O)[nH]c2=O)cc1	-2	12	43*	-2	80*	93*
COc1ccc(OC)c(N2C(=O)/C(=C/c3ccco3)C(=O)NC2=S)c1	x	x	68*	x	55*	27*
CCOC(=O)c1c(/N=C/c2c(O)n(-c3ccccc3F)c(=S)[nH]c2=O)sc2c1CCCC2	23	-5	38*	-4	86*	96*
Cc1ccc(/C=C2\C(=O)NC(=O)N(CCc3ccc(F)cc3)C2=O)o1	5	0	20	0	x	x
COc1ccccc1-n1c(O)c(/C=C2\C=Nc3ccccc32)c(=O)[nH]c1=O	4	1	29*	2	15	22*
COc1ccc(-n2c(/C=C/c3ccc(O)c(O)c3)nc3ccccc3c2=O)cc1	24	20	36*	-3	58*	61*
CCN(CCO)c1ccc(N=Cc2c(O)n(C)c(=S)[nH]c2=O)cc1	25	2	57*	1	86*	94*
Cc1ccc(N2C(=O)NC(=O)/C(=C\C=C\c3ccco3)C2=O)cc1	34	9	43*	-7	34*	54*
O=c1[nH]c(O)c(/C=C2/C=CC(c3cc(Cl)ccc3Cl)=N2)c(=O)[nH]1	18	8	93*	4	108*	103*
C[C@@H]1O[C@@H](O[C@H]2C[C@@H](O)[C@]3(CO)C4C(CC[C@]3(O)C2)[C@@]2(O)CC[C@H](C3=CC(=O)OC3)[C@@]2(C)C[C@H]4O)[C@H](O)[C@H](O)[C@H]1O (stereo not given in full)	x	x	x	2	x	x
CN(C)/C=C1/C(=O)NC(=O)N(CCNc2ncc(C(F)(F)F)cc2Cl)C1=O	9	17	29*	0	24	34*
COc1ccc(OC)c(N2C(=O)NC(=O)/C(=C/c3ccc([N+](=O)[O-])s3)C2=O)c1	13	-11	7	-1	x	x
CC(C)C[C@@H](CN)CC(=O)O	x	x	x	0	x	x
CC(NC(=O)OCc1ccccc1)P(=O)(Oc1ccccc1)Oc1ccccc1 (stereo not given)	x	x	x	12	x	x
CSc1ncc(/C=C2/C(=O)NC(=O)N(C)C2=O)cn1	-4	4	8	9	x	x
COc1ccc(CN2C(=O)CC(=O)NC2=O)cc1	0	10	24*	-3	18	24*
COc1ccc(N=Cc2c(O)n(-c3ccc(C)cc3)c(=O)[nH]c2=O)cc1	-13	0	-2	5	x	x
COc1cc(/C=C2\C(=O)NC(=O)N(c3ccccc3)C2=O)c([N+](=O)[O-])cc1OC	-3	-4	x	-1	x	x
CCN1C[C@@]2(COC)C3[C@@H](OC)[C@H]4[C@@H]1[C@]3(C(OC)C[C@H]2O)C1C[C@@]2(O)[C@H](OC(=O)c3ccccc3)C1[C@]4(OC(C)=O)[C@@H](O)[C@@H]2OC (stereo not given in full)	x	x	x	-6	x	x
CN1C(=O)C(=Cc2sc(=O)n(-c3ccccc3)c2N(C)C)C(=O)N(C)C1=O	19	12	42*	-5	53*	71*
SMILES	CSN deneddyl inh	HNF4A DNA FP	TPT1 inhibitor	NR1D1 modulator	TPT1 inh confirm	RNase T1 counter
CCn1c(O)c(C=Nc2cc(Cl)ccc2Cl)c(=O)n(CC)c1=O	-2	5	5	0	x	x
S=C(SSC(=S)N1CCCCC1)N1CCCCC1	x	x	x	2	x	x
Nc1c([N+](=O)[O-])cc(F)c(N2CCNCC2)c1Br	-2	1	27*	2	9	10
O=C1NC(=O)C(=Cc2ccc(-c3ccc(F)cc3O)o2)C(=O)N1	-2	-1	25*	-5	42*	63*
O=c1[nH]c(=O)n(-c2ccc(Cl)cc2)c(O)c1C=Nc1ccc(S(=O)(=O)Nc2nccs2)cc1	12	4	31*	5	37*	52*
COc1ccc(C(=O)Oc2cccc3cccnc23)cc1S(=O)(=O)N1CCOCC1	-2	-1	4	-5	x	x
